The entries come from a sample that favours hits as a whole.
KCC2 mod: KCC2 (human) Cl- transport modulation | Q9H2X9 | KCC2 cells, thallium flux FluoZin-2 fluorescence | B-score of Tl+ flux slope (higher = more flux/activation; lower = inhibition) at 10 µM | hit rate 2.2% among 190,000 | AID 1456;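 active = thallium flux slope and its plate-corrected score both differing from the plate sample mean at a set confidence after two filtering rounds, in either direction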;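 also: slope of fluorescence scaled to starting intensity during 10 to 20 s after thallium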
Target sequence (Q9H2X9 whole entry, looked up): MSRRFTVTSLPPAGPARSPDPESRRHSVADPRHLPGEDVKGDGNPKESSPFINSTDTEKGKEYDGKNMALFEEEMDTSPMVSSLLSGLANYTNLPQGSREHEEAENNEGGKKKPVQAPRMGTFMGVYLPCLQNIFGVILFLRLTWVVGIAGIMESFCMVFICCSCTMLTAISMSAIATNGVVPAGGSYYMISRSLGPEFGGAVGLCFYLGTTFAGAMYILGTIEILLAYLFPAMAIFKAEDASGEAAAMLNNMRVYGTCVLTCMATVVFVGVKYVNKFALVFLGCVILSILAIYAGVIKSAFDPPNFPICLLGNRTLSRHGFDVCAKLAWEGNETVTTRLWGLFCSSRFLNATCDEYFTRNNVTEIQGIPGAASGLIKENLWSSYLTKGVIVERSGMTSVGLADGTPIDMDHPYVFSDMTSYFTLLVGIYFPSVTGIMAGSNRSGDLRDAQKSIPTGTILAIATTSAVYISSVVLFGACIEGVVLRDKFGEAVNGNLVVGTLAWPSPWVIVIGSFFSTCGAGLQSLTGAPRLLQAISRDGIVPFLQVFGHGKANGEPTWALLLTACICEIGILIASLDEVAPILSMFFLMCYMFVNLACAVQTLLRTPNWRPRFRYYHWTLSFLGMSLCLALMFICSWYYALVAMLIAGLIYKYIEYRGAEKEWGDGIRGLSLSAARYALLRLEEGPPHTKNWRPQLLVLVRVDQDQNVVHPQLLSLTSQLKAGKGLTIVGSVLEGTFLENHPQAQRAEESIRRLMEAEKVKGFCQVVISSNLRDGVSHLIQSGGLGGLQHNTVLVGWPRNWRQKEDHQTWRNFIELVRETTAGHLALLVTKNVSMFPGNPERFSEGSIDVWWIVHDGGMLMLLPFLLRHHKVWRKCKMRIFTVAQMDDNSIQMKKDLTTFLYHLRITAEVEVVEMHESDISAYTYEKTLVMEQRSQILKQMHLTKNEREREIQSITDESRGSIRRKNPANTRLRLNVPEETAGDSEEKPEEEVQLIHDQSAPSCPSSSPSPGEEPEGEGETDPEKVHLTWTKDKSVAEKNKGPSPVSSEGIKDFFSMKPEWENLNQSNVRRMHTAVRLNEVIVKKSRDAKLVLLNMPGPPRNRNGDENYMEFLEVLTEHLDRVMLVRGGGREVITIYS
Dynein cargo inh: blocks dynein driven cargo transport along microtubules | 3617.4 mouse cells, GR-EGFP nuclear translocation imaging; test concentration mostly 20 µM; stimulated with dexamethasone, 1 µM; active compounds read low | z-score, hits read low | hit rate 0.47% among 220,000;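 active = plate z-score of nuclear minus cytoplasmic receptor signal below a set negative limit, without overly bright fluorescence or cell loss, cut at about -3.5 in these data, passing the limit was not always enough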;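 also: z-score of nuclear minus cytoplasmic ring GR-EGFP intensity difference per well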
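Buffer or medium: tet-free, stripped-serum medium; reagent: dexamethasone at 1.0 µM final, 30 min; incubation: 48 h induction, 1 h compound, 30 min dex at 37 °C; measured by: formaldehyde fixation, Hoechst nuclear stain, 10x automated fluorescence imaging; read-out: nuclear-to-cytoplasmic GR-EGFP distribution per well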
V-ATPase pHluor: regulators of yeast V-ATPase proton transport | S. cerevisiae, pHLuorin cytosolic pH fluorescence | response, % at 10 µM | hit rate 0.37% among 350,000 | AID 504577; in the data active = response mostly above about 7.3%, no sharp cut-off; inactive = mostly below about 5.4%; also: actives read high
pCIP destab: p/CIP protein destabilization; Q05BA5; F442A p/CIP-EGFP cells, EGFP fluorescence, 16 h; decrease of EGFP signal, % at 10 µM; hit rate 0.01% among 290,000;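 active = EGFP signal decrease of at least 30% at 10 µM or well 3 SD below plate mean, unless failing retest; inactive = the rest, including hits failing retest or dose response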
ABCB6 inh MLPCN: human ABCB6 transporter inhibition; Q9NP58; K562-ABCB6 porphyrin accumulation, flow cytometry, 1 h; active compounds read low; fluorescence ratio to DMSO, % at 10 µM; hit rate 0.19% among 360,000;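 active = fluorescence ratio to DMSO below 75%, the collection mean minus 3 SD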;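 also: signal is porphyrin accumulated inside mitochondria; 100% equals median channel fluorescence of DMSO control wells; lower ratio means ABCB6 inhibition with less porphyrin fluorescence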
V-ATPase pH SP: modulates yeast V-ATPase proton transport | shares compounds with V-ATPase pHluor | S. cerevisiae pHLuorin cytosolic pH | response, % at 10 µM | hit rate 2% among 980; in the data active = response above about 24%;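 also: plate controls were vehicle wells for no effect and positive control wells for full effect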
Numbers without * were called inactive; . = no result shown.

SMILES	KCC2 mod	Dynein cargo inh	V-ATPase pHluor	pCIP destab	ABCB6 inh MLPCN	V-ATPase pH SP
COC(=O)[C@@]1(Sc2ccc(C)cc2)CC(=O)N[C@@H]1c1ccc(C(F)(F)F)cc1	.	.	.	.	98.0	.
O=S(c1cc(Cl)cc(Cl)c1O)c1cc(Cl)cc(Cl)c1O	.	.	.	.	101.0	.
CC1(C(=O)Nc2ccc3c(c2)OCO3)Cc2c(-c3cccc(C(F)(F)F)c3)ccnc2O1 (stereo not given)	.	.	.	.	108.0	.
O=C(O)Cc1ccc(NC(=O)c2ccc3c(c2)C(=O)N(Cc2ccccc2)C3=O)cc1	.	.	1.3	.	103.0	.
N#Cc1c(C(F)(F)F)cc(-c2cccs2)nc1SCc1cccnc1	0.085	-0.777	7.7*	-20.0	95.0	-26.6
O=C(NCC1CCCCC1)c1cccc([N+](=O)[O-])c1	.	.	1.5	5.1	95.0	.
Cc1oc(C(C)(C)C)cc1C(=O)Nc1cccc(/C=C\C(=O)O)c1	-0.626	-0.682	13.8*	11.2	104.0	-3.9
N#Cc1c(-c2ccccc2)c(-c2ccccc2)n(Cc2ccco2)c1NC(=O)c1cccs1	-0.952	-0.931	9.7*	5.2	86.0	-5.5
CN(C)C(CNC(=O)c1ccc(S(=O)(=O)Nc2cccc(C(F)(F)F)c2)cc1)c1ccco1 (stereo not given)	.	.	10.2*	.	98.0	2.2
CCOC(=O)Cn1c(-c2ccccc2)nc2ccccc2c1=O	.	-0.0825	0.6	-6.8	101.0	-2.9
Cc1ccc(C(=O)NNC(=O)c2ccco2)cc1	-0.416	-0.633	16.8*	-9.8	101.0	0.3
Cc1csc(SCC(=O)NC2CCC(C)CC2)n1 (stereo not given)	.	.	7.5*	.	102.0	-6.5
Cc1ccc(C(=O)OCC(=O)NCc2cccs2)cc1	0.625	0.149	9.9*	14.1	99.0	2.6
CCc1noc(C)c1C(=O)Nc1ccc(F)c(F)c1F	.	.	-2.0	.	97.0	.
Cc1cc(NC(=O)C2CC(c3ccc(F)cc3)=NO2)n(-c2ccccc2)n1 (stereo not given)	.	1.71	2.9	-12.0	91.0	.
O=C1NCCN/C1=C\C(=O)c1ccc(F)cc1	1.88	1.66	-2.0	-3.1	99.0	2.8
CCOC(=O)c1c(C)[nH]c(C(=O)OC(C)C(=O)NC2CCCCC2C)c1C (stereo not given)	.	.	0.3	.	92.0	.
COc1ccc(/C=C/C(=O)Nc2cc(S(=O)(=O)N3CCOCC3)ccc2OC)cc1	.	.	-3.6	.	105.0	.
CCS(=O)(=O)c1ccc(O)c(NC(=O)Nc2cccc3ccccc23)c1	1.11	-0.771	-2.0	-6.5	101.0	.
CN(CCC1CCOCC1)Cc1nc(Cc2ccccc2F)no1	-0.0393	0.741	10.9*	-12.9	99.0	-3.4
COc1ccc(NC(=O)N(C)C[C@@H]2OCc3cn(nn3)CCCC(=O)N([C@@H](C)CO)C[C@H]2C)cc1	.	.	-2.1	.	99.0	.
CC(=O)Nc1ccc(NC(=O)c2ccc(NS(=O)(=O)c3cc(C(C)(C)C)cc(C)c3C)cc2)cc1	1.16	-0.452	10.9*	-6.1	112.0	2.0
O=C(/C=C/c1ccc([N+](=O)[O-])cc1)c1ccccc(=O)c1O	.	.	24.3	.	98.0	.
N#CC1=C(N)Oc2c(ccc3cccnc23)C1c1cccnc1 (stereo not given)	-0.395	-1.89	9.7*	-0.1	98.0	-0.5
CCCCN(C(=O)c1ccc(Br)o1)C1CCS(=O)(=O)C1 (stereo not given)	.	.	8.7	.	101.0	.
SMILES	KCC2 mod	Dynein cargo inh	V-ATPase pHluor	pCIP destab	ABCB6 inh MLPCN	V-ATPase pH SP
Cc1cc(C)nc(NC(=O)CSc2nc3ccccc3s2)n1	.	-0.537	-3.1	-8.3	94.0	.
O=C(N[C@@H](Cc1ccccc1)C(=O)NCCc1c[nH]c2ccccc12)c1ccco1	.	.	12.9*	-6.3	96.0	-0.8
COC(=O)[C@H](CCSC)NC(=O)Nc1ccc(C(C)C)cc1	-0.562	-0.675	-1.4	-3.6	108.0	.
C=C(C)CSc1nnc(-c2ccc(OC)c(OC)c2)n1N	.	-0.375	8.7*	-4.3	99.0	0.8
Cc1cc2c(c(=O)n1Cc1cccnc1)C(c1ccc(F)cc1)C(C#N)=C(N)O2 (stereo not given)	-0.049	-0.465	12.1*	-14.5	102.0	-3.5
O=C(N/N=C(\c1ccccc1)c1cccnc1)c1cccc(F)c1	.	.	-1.4	-35.1	98.0	.
CNc1ccc(/C=C2\COc3ccccc3C2=O)cc1[N+](=O)[O-]	0.152	0.696	-1.3	6.8	101.0	.

Assay outcomes from PubChem.
